# TAAR1 agonist – human TAAR1 agonism; 360,000 compounds, 0.99% hits; CHO RD-HGA16 TAAR1, Fluo-8 calcium fluorescence; vehicle wells 0%, saturating PEA agonist 100%; activation, % at 3 µM;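 active means activation above the mean activation of all test compounds in the run plus 3 SD, cut at about 38% in these data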
#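 Assay system – CHO-derived RD-HGA16 cells with stable Gα16 and human TAAR1 · Compound dosing – one-point dosing at 3 µM (nominal) · Incubation – 17-24 h seeding, 75 min 37 °C dye, 30 min RT · Measured by – kinetic Fluo-8 calcium fluorescence · Control set – DMSO vehicle as 0%, PEA at EC100 as 100% · Repeats – single well for each compound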
# TAAR1 antagonist – antagonists of human TAAR1 | CHO RD-HGA16 TAAR1, Fluo-8 calcium fluorescence, antagonist | inhibition, % at 3 µM | 360,000 compounds, 1.5% hits;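 active means inhibition above a per-plate cutoff, the mean inhibition of test compounds on that plate plus 3 SD, cut at about 49% in these data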;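 further: 0% = DMSO plus EC80 beta-PEA response and 100% = DMSO alone without agonist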
#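 Test system – hTAAR1-expressing CHO RD-HGA16 cells, Gα16-coupled · Also added – β-PEA at EC80 concentration, post-compound challenge · Compound – 3 µM, single point · Incubation – dye loading 75 min at 37 °C, then 30 min room temperature · Measured by – Fluo-8 intracellular calcium dye fluorescence, real-time kinetic reads · Benchmarks – vehicle and agonist controls · Replicates – singlicate, one well per test compound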
# OX1R antag-1 – antagonists of human orexin 1 receptor; O43613; inhibition, % at 5 µM; 330,000 compounds, 0.43% hits; CHO/OX1R cells, Fluo-8 calcium fluorescence, orexin A;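 active means inhibition above its plate's threshold, mean inhibition of all tested compounds on the plate plus 3 SD, cut at about 37% in these data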;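 further: 0% = orexin A challenge wells and 100% = SB-334867-A antagonist wells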
# Target sequence (O43613 whole entry, looked up): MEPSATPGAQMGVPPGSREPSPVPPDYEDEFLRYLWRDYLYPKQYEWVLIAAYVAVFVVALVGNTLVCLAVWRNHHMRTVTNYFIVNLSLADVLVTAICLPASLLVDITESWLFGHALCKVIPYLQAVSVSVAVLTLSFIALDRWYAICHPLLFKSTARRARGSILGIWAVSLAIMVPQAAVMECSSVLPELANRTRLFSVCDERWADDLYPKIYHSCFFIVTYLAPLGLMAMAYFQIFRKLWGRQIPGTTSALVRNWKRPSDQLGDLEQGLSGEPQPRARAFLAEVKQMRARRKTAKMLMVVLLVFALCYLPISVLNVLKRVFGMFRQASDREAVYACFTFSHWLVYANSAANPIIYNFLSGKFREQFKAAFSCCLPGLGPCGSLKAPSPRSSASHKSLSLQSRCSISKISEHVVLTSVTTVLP
# CHO parental Ca – counter-screen for OX1R antagonists: effect in parental CHO cells; inhibition, % at 5.6 µM; parental CHO-K1, ATP-induced calcium, Fluo-8 fluorescence; 330,000 compounds, 0.63% hits; AID 463079;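 active means inhibition above that plate's mean sample inhibition plus 3 SD, cut at about 26% in these data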;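 further: 0% = ATP-challenged DMSO wells and 100% = DMSO wells without ATP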
#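 Assay system – parental CHO cells · Reagent – ATP stimulus · Detection – intracellular calcium via Fluo-8 no-wash fluorescent dye · Evaluation – percent inhibition of ATP-evoked calcium rise, normalized to controls · Controls – ATP wells versus no-ATP DMSO wells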
# OX1R antag-2 – antagonists of human orexin 1 receptor (OX1R); OX1R-expressing cells, FRET antagonist read-out; AID 485270; 330,000 compounds, 1.8% hits; O43613; inhibition, % at 6.6 µM; in the data active means inhibition mostly above about 38%, no sharp cut-off; inactive means mostly below about 40%;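 further: 0% = agonist challenge alone and 100% = reference antagonist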
# * hit, by the source's call; . = not tested or not shown. The list is not random: actives were taken first. Their share in the collection is about 4%.
SMILES,TAAR1 agonist,TAAR1 antagonist,OX1R antag-1,CHO parental Ca,OX1R antag-2
O=C(/C=C/c1ccc(OC(F)F)cc1)Nc1cccc(S(=O)(=O)NC2=NCCCCC2)c1,12.0,61.9*,-18.4,-13.9,33.8
Cc1cn(C2CC(O)C(CO)O2)c(=O)n(Cc2ccccc2)c1=O (stereo not given),0.8,-9.3,.,.,.
C#CCN(C[C@H]1[C@H](OC(=O)Nc2cccs2)[C@H](OC(=O)Nc2cccs2)CN(C(=O)OC(C)C)N1C(=O)OC(C)C)S(=O)(=O)c1ccc(C)cc1,0.2,-1.3,.,.,.
CC(=O)NS(=O)(=O)c1ccc(Nc2ccc([N+](=O)[O-])c3nonc23)cc1,2.0,-20.9,-8.0,3.3,75.8*
O=C(/C=C/c1ccccc1)c1cc(Br)ccc(=O)c1O,41.4*,54.1*,-6.0,-13.7,34.1
Cc1ccccc1C(=O)N1CCN(c2ccc(NC(=S)NC(=O)c3ccco3)cc2)CC1,11.4,61.6*,3.4,7.3,2.5
COc1ccc(OC)c(CCNC(=O)CCC(=O)N2CCOc3ccc(C)cc32)c1,0.5,4.5,-16.7,-6.5,39.0*
CCN(CC)C(=O)CSc1ncccc1-c1nc2ccccc2[nH]1,1.5,-6.5,-23.1,-1.1,19.2
Cc1cc(C(=O)CN2C(=O)CCC2=O)c(C)n1Cc1ccccc1,40.2*,2.5,-2.8,-7.8,2.8
COc1ccc(C)c2sc(N(CCCN(C)C)C(=O)c3ccc(S(=O)(=O)N4CCc5ccccc5C4)cc3)nc12,47.5*,41.5,-4.3,6.5,3.8
O=C(CN1CCN(C(=O)CCC(=O)N2CCC(c3ccccc3)=N2)CC1)Nc1ccc(F)cc1,0.8,-2.3,.,.,.
C#CCOCCOCCOCCNc1nc(N2CCN(C(=O)CCCCCCCCCCNC(=O)[C@H](CCCCN)n3cc(CCO)nn3)CC2)nc(N2CCN(C(=O)CCCCCCCCCCNC(=O)[C@H](CCCCN)n3cc(C[C@@H](C)CC)nn3)CC2)n1,.,.,8.1,53.6*,5.0
CC(=O)c1ccc(CCCCc2ccc(C(C)=O)cc2)cc1,2.9,13.1,.,.,.
Cc1ccc(NC(=O)Cn2ncc(Cl)c(Cl)c2=O)cc1S(=O)(=O)N1CCCCC1,-0.8,-14.7,7.4,15.4,6.9
CCOC1=C2CN(S(=O)(=O)c3ccc(C)cc3)CC[C@@H]2N(S(=O)(=O)c2ccc(C)cc2)[C@H](c2ccccc2)C1,0.9,2.2,.,.,.
CC(C)NC(=O)C1CCCN(S(=O)(=O)c2cccc3nonc23)C1 (stereo not given),0.6,2.8,-17.9,-5.0,59.5
CC(=O)NCCc1ccc(C(=O)CSc2nnc(C3CC3)n2C2CC2)cc1,1.2,7.7,-18.0,-0.3,2.8
O=S1(=O)CC(N2CCCCC2)CN1Cc1cn(Cc2cccc(Cl)c2)nn1 (stereo not given),1.5,2.0,.,.,.
Fc1cccc(CCN2CCNC[C@@H]2c2ccccc2)c1,25.0,9.4,-0.3,-10.9,0.4
CN(C)c1ccc(/C=N/NC(=O)C(=O)/C=C2\NC3(CCCC3)Cc3ccccc32)cc1,1.9,26.7,-20.2,-18.9,18.9
Cn1cc(CCOCc2ccc(Br)cc2)c2ccccc21,-0.2,-11.6,.,.,.
O=C(COc1ccccc1)NC(=S)Nc1cccc2c(O)cccc12,42.2*,11.7,.,.,.
CC(=O)Oc1c(C)cc(Cl)cc1C(=O)Nc1ccc([N+](=O)[O-])cc1Cl,12.1,26.2,-3.9,14.9,71.2*
CC1CCN(CCNC(=O)C2CCCN(S(=O)(=O)c3cccc4nonc34)C2)CC1 (stereo not given),-2.2,1.9,-19.1,-0.5,69.9*
COc1cc(/C=N\Nc2cc(=O)n(C)c(=O)n2C)ccc1O,5.9,-6.4,-12.9,-13.4,13.6
SMILES,TAAR1 agonist,TAAR1 antagonist,OX1R antag-1,CHO parental Ca,OX1R antag-2
Cc1cc(-c2cccc([N+](=O)[O-])c2)nc2ccccc12,-2.4,-19.3,-7.7,-6.2,68.6*
O=C(C1CCCN1S(=O)(=O)c1cccc2cccnc12)N1CCc2ccccc2C1 (stereo not given),3.3,-19.0,-12.8,-16.0,16.6
C=CCNC(=O)NC(=O)c1csc([N+](=O)[O-])c1,4.0,-18.1,-17.6,4.1,46.3*
Clc1ccc2oc(-c3ccccc3)cc(=NCCCN3CCOCC3)c2c1,4.3,3.4,.,.,.
CCOC(=O)Oc1ccc2oc(C)c(C(=O)OCCOC)c2c1,17.2,9.0,-37.2,-17.8,17.2
C=CCC(O)(CC=C)CNC(=O)C1CCC(=O)N(CCCc2ccccc2)C1 (stereo not given),1.5,3.8,-3.3,-7.1,7.1
O=C(Nc1cccc(-n2cnnn2)c1)c1cccc(Cl)c1,16.7,10.9,-19.2,-20.4,13.6
CCn1c(Cc2ccc(OC)cc2)nnc1SCC(=O)N1CCN(c2ccccc2)CC1,1.1,10.4,-30.7,-16.4,47.3*
O=[N+]([O-])c1ccc(S(=O)(=O)NCCN2CCOCC2)cc1,-0.8,2.1,-28.1,8.0,42.6*
O=C(OCC(=O)N1CCCC1=O)c1ccc(Cl)cc1[N+](=O)[O-],1.5,-3.1,-3.8,6.8,57.9*
CC(=O)Oc1ccc2ccccc2c1C(NC(=O)Cc1ccccc1)c1ccc(Cl)cc1 (stereo not given),5.6,-15.1,-10.7,-14.8,11.1
CCN(CC)c1ccc(NC2=C(Cl)C(=O)c3ccccc3C2=O)cc1,.,.,16.9,19.4,36.4
COC(=O)C1=C(C)N(Cc2ccccc2C(F)(F)F)C(=NCc2cc(OC)c(OC)c(OC)c2)NC1c1ccc(Cl)cc1 (stereo not given),9.0,-5.0,.,.,.
O=C(NCCc1ccccc1)C(=O)c1c(-c2ccccc2)[nH]c2ccccc12,3.2,28.4,-15.0,-13.4,22.8
N#Cc1c(-c2cccs2)cc(C2CC2)nc1SCC(N)=O,0.1,3.6,-22.4,-19.4,19.7
Cc1ccc2[nH]c(=O)c(CN(C(=O)c3cccc([N+](=O)[O-])c3)C(C)C)cc2c1,0.0,-5.4,5.1,-15.5,51.4*
O=C(Nc1nccs1)c1ccc([N+](=O)[O-])cc1,2.6,5.5,-11.2,-7.6,41.6*
Cc1ccc(SCc2c(C(=O)N/N=C/c3ccoc3)nnn2-c2nonc2N)cc1,4.8,-10.3,20.0,-18.7,44.8*
Cc1cc(C(=O)COc2ccc(Cl)cc2Br)c(C)n1C,2.6,-17.7,-7.5,26.3*,3.7
Cc1cc(/C=C2\SC(=S)NC2=O)c(C)n1-c1ccc(O)cc1,23.6,-40.7,7.4,4.7,2.7
FC(F)(F)c1cnc2c(-c3ccccc3)n[nH]c2c1,7.4,-15.6,.,.,.

# Screening results from PubChem BioAssay.
